Key:
Type in all cases: functional
[1] = tested on: Abutilon theophrasti; assay: Post-emergence herbicidal activity against Abutilon theophrasti (velvetleaf) assessed as growth inhibition at 75 g.a.i./ha applied at two-leaf stage measured after 15 days; conditions: 360 h, read-out: GI
Method in brief: (§1)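 Pot-grown weeds sown 5 mm deep in greenhouse clay soil (pH 6.5, 1.7% organic matter, CEC 12.9 cmol/kg) at 22-25 °C. Stock diluted with water and sprayed post-emergence: dicots at 2-leaf stage, monocots at 1-leaf stage. Untreated and DMF solvent controls were included. % growth inhibition was scored visually versus untreated controls after 15 days. Triplicates averaged.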

[2] = tested on: Setaria viridis; assay: Pre-emergence herbicidal activity against Setaria viridis (green foxtail) assessed as growth inhibition at 75 g.a.i./ha applied 24 hr after seeds were sown measured after 15 days; conditions: read-out: GI
Method in brief: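 Preliminary pre-emergence screen at a single rate of 75 g a.i./ha. Stock diluted with water and sprayed on greenhouse pots 24 h after seeds were sown 5 mm deep in clay soil (pH 6.5, 1.7% organic matter); grown at 22-25 °C. Untreated and DMF solvent controls included; triplicate. Visual % growth inhibition vs untreated after 15 days, averaged and banded (>80% top band).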

[3] = tested on: Echinochloa crus-galli; assay: Pre-emergence herbicidal activity against Echinochloa crus-galli (barnyard grass) assessed as growth inhibition at 75 g.a.i./ha applied 24 hr after seeds were sown measured after 15 days; conditions: read-out: GI
Method in brief: (§2)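 Weeds sown 5 mm deep in pots of greenhouse clay soil (pH 6.5, 37.5% clay, CEC 12.9 cmol/kg) and grown at 22-25 °C. Water-diluted formulation was applied pre-emergence 24 h after sowing. Untreated and DMF solvent controls were included. Growth inhibition was visually rated in % against untreated controls after 15 days, as the mean of triplicates.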

[4] = tested on: Digitaria sanguinalis; assay: Pre-emergence herbicidal activity against Digitaria sanguinalis (hairy crabgrass) assessed as growth inhibition at 75 g.a.i./ha applied 24 hr after seeds were sown measured after 15 days; conditions: read-out: GI; method in brief: as §2
[5] = tested on: Amaranthus; assay: Pre-emergence herbicidal activity against Amaranthus ascendens assessed as growth inhibition at 75 g.a.i./ha applied 24 hr after seeds were sown measured after 15 days; conditions: read-out: GI; method in brief: as §2
[6] = tested on: Chenopodium album; assay: Pre-emergence herbicidal activity against Chenopodium album assessed as growth inhibition at 75 g.a.i./ha applied 24 hr after seeds were sown measured after 15 days; conditions: read-out: GI; method in brief: as §2
[7] = tested on: Abutilon theophrasti; assay: Pre-emergence herbicidal activity against Abutilon theophrasti (velvetleaf) assessed as growth inhibition at 75 g.a.i./ha applied 24 hr after seeds were sown measured after 15 days; conditions: read-out: GI; method in brief: as §2
[8] = tested on: Setaria viridis; assay: Post-emergence herbicidal activity against Setaria viridis (green foxtail) assessed as growth inhibition at 75 g.a.i./ha applied at one-leaf stage measured after 15 days; conditions: 360 h, read-out: GI; method in brief: as §1
[9] = tested on: Echinochloa crus-galli; assay: Post-emergence herbicidal activity against Echinochloa crus-galli (barnyard grass) assessed as growth inhibition at 75 g.a.i./ha applied at one-leaf stage measured after 15 days; conditions: 360 h, read-out: GI; method in brief: as §1
[10] = tested on: Amaranthus; assay: Post-emergence herbicidal activity against Amaranthus ascendens assessed as growth inhibition at 75 g.a.i./ha applied at two-leaf stage measured after 15 days; conditions: 360 h, read-out: GI; method in brief: as §1
[11] = tested on: Digitaria sanguinalis; assay: Post-emergence herbicidal activity against Digitaria sanguinalis (hairy crabgrass) assessed as growth inhibition at 75 g.a.i./ha applied at one-leaf stage measured after 15 days; conditions: 360 h, read-out: GI; method in brief: as §1
[12] = tested on: Chenopodium album; assay: Post-emergence herbicidal activity against Chenopodium album assessed as growth inhibition at 75 g.a.i./ha applied at two-leaf stage measured after 15 days; conditions: 360 h, read-out: GI; method in brief: as §1

Compound | inhibition of growth at 75 g/ha [1] | inhibition of growth at 75 g/ha [2] | inhibition of growth at 75 g/ha [3] | inhibition of growth at 75 g/ha [4] | inhibition of growth at 75 g/ha [5] | inhibition of growth at 75 g/ha [6] | inhibition of growth at 75 g/ha [7] | inhibition of growth at 75 g/ha [8] | inhibition of growth at 75 g/ha [9] | inhibition of growth at 75 g/ha [10] | inhibition of growth at 75 g/ha [11] | inhibition of growth at 75 g/ha [12]
C#CCN1C(=O)COc2cc(F)c(N3C(=O)c4ccc(F)cc4C3=O)cc21 | > 80% | > 80% | > 80% | > 80% | > 80% | > 80% | > 80% | > 80% | > 80% | > 80% | > 80% | > 80%
CCOC(=O)CN1C(=O)COc2cc(F)c(N3C(=O)c4ccc([N+](=O)[O-])cc4C3=O)cc21 | 50% | < 50% | < 50% | < 50% | < 50% | < 50% | < 50% | < 50% | < 50% | 50% | < 50% | 50%
CCOC(=O)CN1C(=O)COc2cc(N3C(=O)c4ccccc4C3=O)c(F)cc21 | < 50% | < 50% | < 50% | < 50% | < 50% | < 50% | < 50% | < 50% | < 50% | < 50% | < 50% | < 50%
CCOC(=O)CN1C(=O)COc2cc(N3C(=O)c4ccc(C)cc4C3=O)c(F)cc21 | < 50% | < 50% | < 50% | < 50% | < 50% | < 50% | < 50% | < 50% | < 50% | < 50% | < 50% | < 50%
CCOC(=O)CN1C(=O)COc2cc(N3C(=O)c4cc(Cl)c(Cl)cc4C3=O)c(F)cc21 | < 50% | < 50% | < 50% | < 50% | < 50% | < 50% | < 50% | < 50% | < 50% | < 50% | < 50% | < 50%
COC(=O)CN1C(=O)COc2cc(F)c(N3C(=O)C4=C(CCCC4)C3=O)cc21 | > 80% | < 50% | < 50% | < 50% | 50% | 50% | 50% | 50% | 50% | > 80% | 50% | > 80%
COC(=O)C(C)N1C(=O)COc2cc(F)c(N3C(=O)C4=C(CCCC4)C3=O)cc21 (configuration not stated) | > 80% | < 50% | < 50% | < 50% | 50% | 50% | > 80% | > 80% | > 80% | > 80% | > 80% | > 80%
CCOC(=O)CN1C(=O)COc2cc(F)c(N3C(=O)C4=C(CCCC4)C3=O)cc21 | > 80% | < 50% | < 50% | < 50% | > 80% | > 80% | > 80% | < 50% | < 50% | > 80% | < 50% | > 80%
CCOC(=O)C(c1ccccc1)N1C(=O)COc2cc(F)c(N3C(=O)C4=C(CCCC4)C3=O)cc21 (configuration not stated) | > 80% | 50% | < 50% | 50% | > 80% | > 80% | 50% | > 80% | 50% | > 80% | > 80% | > 80%
CCOC(=O)C(C)(C)N1C(=O)C(C)Oc2cc(F)c(N3C(=O)C4=C(CCCC4)C3=O)cc21 (configuration not stated) | > 80% | < 50% | < 50% | < 50% | 50% | < 50% | < 50% | 50% | 50% | > 80% | 50% | > 80%
CCOC(=O)C(CC)N1C(=O)COc2cc(F)c(N3C(=O)C4=C(CCCC4)C3=O)cc21 (configuration not stated) | > 80% | 50% | 50% | 50% | 50% | 50% | > 80% | 50% | 50% | > 80% | 50% | > 80%
COC(=O)CN1C(=O)C(C)Oc2cc(F)c(N3C(=O)C4=C(CCCC4)C3=O)cc21 (configuration not stated) | > 80% | < 50% | < 50% | < 50% | > 80% | > 80% | > 80% | 50% | < 50% | > 80% | 50% | > 80%
CCOC(=O)C(C)N1C(=O)COc2cc(F)c(N3C(=O)C4=C(CCCC4)C3=O)cc21 (configuration not stated) | > 80% | 50% | < 50% | 50% | > 80% | > 80% | > 80% | > 80% | > 80% | > 80% | > 80% | > 80%
CCC(C(=O)OC)N1C(=O)COc2cc(F)c(N3C(=O)C4=C(CCCC4)C3=O)cc21 (configuration not stated) | > 80% | < 50% | < 50% | < 50% | < 50% | < 50% | < 50% | 50% | < 50% | > 80% | 50% | > 80%
CCOC(=O)CN1C(=O)C(C)Oc2cc(F)c(N3C(=O)C4=C(CCCC4)C3=O)cc21 (configuration not stated) | > 80% | < 50% | < 50% | < 50% | > 80% | > 80% | > 80% | < 50% | < 50% | > 80% | < 50% | > 80%
CCOC(=O)C(c1ccccc1)N1C(=O)C(C)Oc2cc(F)c(N3C(=O)C4=C(CCCC4)C3=O)cc21 (configuration not stated) | > 80% | > 80% | > 80% | > 80% | 50% | 50% | 50% | 50% | < 50% | > 80% | 50% | > 80%

— ChEMBL document CHEMBL3045743, “Synthesis and herbicidal activity of isoindoline-1,3-dione substituted benzoxazinone derivatives containing a carboxylic ester group” (J Agric Food Chem, 2009)
